This is an account of results in ChEMBL document CHEMBL1149419, “Peptide-mediated cell transport of water soluble porphyrin conjugates” (J Med Chem, 2006).

Data set [1] deals with HEp-2. The experiment in a line: Dark cytotoxicity against human HEp2 cells at 100 uM. In kind it is functional, cell-based. Summed up:
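HEp2 cells seeded at 10 000 per well and allowed 36-48 h to attach. They were given increasing conjugate concentrations up to 100 µM and incubated overnight without light. Viability was read with Cell Titer Blue fluorescence at 520/584 nm and normalized to untreated cells (100%) and 0.2% saponin-treated cells (0%).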

Data set [2] relates to HEp-2. The experiment in a line: Phototoxicity against human HEp2 cells at 10 uM. The data set is classed as cell-based. Summed up:
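HEp2 cells seeded and attached 36-48 h, then loaded overnight with conjugate at 0, 0.625, 1.25, 2.5, 5 and 10 µM. Medium was swapped for medium with 50 mM HEPES pH 7.4. Cells were irradiated on ice for 10 min with a 100 W halogen lamp through a 610 nm long-pass filter and a water IR filter, about 0.5 J/cm2. After overnight incubation, viability was read by Cell Titer Blue.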

In data set [3] the test system is HEp-2. Briefly: Cellular uptake in human HEp2 cells at 10 uM. In kind it is ADME, cell-based. As to conditions: hep-2, 10 µM; call rule not given here. Summed up:
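HEp2 cells seeded at 10 000 per well and grown overnight, then exposed to 10 µM conjugate (diluted into medium from 10 mM water stocks) for 0, 1, 2, 4, 8 and 24 h. After PBS wash, cells lysed in 0.25% Triton X-100/PBS. Conjugate quantified by fluorescence at 410/650 nm (ex/em), and cell number by CyQuant.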

[4] abbreviates: Homo sapiens, HEp-2, read-out: IC50.

The structures appear in SMILES notation. *1 amine or outer side, *2 acyl side, *3 side chain or, on linkers, in order; H or OH if unused. Where a SMILES comes first, the peptide text is derived from it. [ ]: non-standard residue; d: D form. The star is where a group is joined. X1 = O=C(COCC(=O)*)Nc1ccc(-c2c3nc(c(-c4ccccc4)c4ccc([nH]4)c(-c4ccccc4)c4nc(c(-c5ccccc5)c5ccc2[nH]5)C=C4)C=C3)cc1; NH(CH2CH2O)6CH2CO = O=C(COCCOCCOCCOCCOCCOCCN[*:1])[*:2]

Take `NCCCC[C@H](NC(=O)[C@H](CCCN=C(N)N)NC(=O)CNC(=O)COCC(=O)NCCOCCOCCOCCOCCOCCOCCOCCNC(=O)COc1ccc(-c2c3nc(c(-c4ccc(OCC(=O)O)cc4)c4ccc([nH]4)c(-c4ccc(OCC(=O)O)cc4)c4nc(c(-c5ccc(OCC(=O)O)cc5)c5ccc2[nH]5)C=C4)C=C3)cc1)C(=O)N[C@@H](CCCCN)C(=O)N[C@@H](CCCN=C(N)N)C(=O)N[C@@H](CCCN=C(N)N)C(=O)N[C@@H](CCC(N)=O)C(=O)N[C@@H](CCCN=C(N)N)C(=O)N[C@@H](CCCN=C(N)N)C(=O)N[C@@H](CCCN=C(N)N)C(=O)N1CCC[C@H]1C(=O)N1CCC[C@H]1C(=O)N[C@@H](CCC(N)=O)C(N)=O`: the IC50 result in the data set on HEp-2 [1] (hep-2) and in the data set on HEp-2 [2] (hep-2) was “Not Active” in each case. Further, the result in the data set with HEp-2 [3] was Active.
For `CC(C)[C@H](NC(=O)[C@H](CCCCN)NC(=O)[C@H](CCCN=C(N)N)NC(=O)[C@H](CCCCN)NC(=O)[C@H](CCCCN)NC(=O)[C@H](CCCCN)NC(=O)[C@@H]1CCCN1C(=O)CNC(=O)COCC(=O)NCCOCCOCCOCCOCCOCCOCCOCCNC(=O)COc1ccc(-c2c3nc(c(-c4ccc(OCC(=O)O)cc4)c4ccc([nH]4)c(-c4ccc(OCC(=O)O)cc4)c4nc(c(-c5ccc(OCC(=O)O)cc5)c5ccc2[nH]5)C=C4)C=C3)cc1)C(N)=O`, the IC50 result in the data set on HEp-2 [1] (hep-2) and in the data set with HEp-2 [2] (hep-2) was “Not Active” in each case. Moreover, the outcome with HEp-2 [3] was Active.
`N=C(N)NCCC[C@H](NC(=O)CNC(=O)COCCOCCOCCOCCOCCOCCNC(=O)COCC(=O)Nc1ccc(-c2c3nc(c(-c4ccccc4)c4ccc([nH]4)c(-c4ccccc4)c4nc(c(-c5ccccc5)c5ccc2[nH]5)C=C4)C=C3)cc1)C(=O)N[C@@H](CCCN=C(N)N)C(=O)N[C@@H](CCCN=C(N)N)C(=O)N[C@@H](CCCN=C(N)N)C(=O)N[C@@H](CCCN=C(N)N)C(=O)N[C@@H](CCCNC(=N)N)C(=O)N[C@@H](CCCNC(=N)N)C(=O)N[C@@H](CCCN=C(N)N)C(=O)O`: the IC50 was 75 µM with HEp-2 [1] (setting [4]) and “Active” in the data set with HEp-2 [2] (hep-2). For the same molecule, the result in the data set with HEp-2 [3] was Active.
On to `CC(C)[C@H](NC(=O)[C@H](CCCCN)NC(=O)[C@H](CCCN=C(N)N)NC(=O)[C@H](CCCCN)NC(=O)[C@H](CCCCN)NC(=O)[C@H](CCCCN)NC(=O)[C@@H]1CCCN1C(=O)CNC(=O)COCCOCCOCCOCCOCCOCCNC(=O)COCC(=O)Nc1ccc(-c2c3nc(c(-c4ccccc4)c4ccc([nH]4)c(-c4ccccc4)c4nc(c(-c5ccccc5)c5ccc2[nH]5)C=C4)C=C3)cc1)C(N)=O` (X1-[NH(CH2CH2O)6CH2CO]GPKKKRKV-NH2), for which the IC50 with HEp-2 [1] (setting [4]) was 90 µM; in the data set on HEp-2 [2] (Homo sapiens, HEp-2, light or radiation study, read-out: IC50) it was 1.5 µM. Moreover, in the data set on HEp-2 [3], the result was Active.
As to `NCCCC[C@H](NC(=O)[C@H](CCCN=C(N)N)NC(=O)CNC(=O)COCCOCCOCCOCCOCCOCCNC(=O)COCC(=O)Nc1ccc(-c2c3nc(c(-c4ccccc4)c4ccc([nH]4)c(-c4ccccc4)c4nc(c(-c5ccccc5)c5ccc2[nH]5)C=C4)C=C3)cc1)C(=O)N[C@@H](CCCCN)C(=O)N[C@@H](CCCN=C(N)N)C(=O)N[C@@H](CCCN=C(N)N)C(=O)N[C@@H](CCC(N)=O)C(=O)N[C@@H](CCCN=C(N)N)C(=O)N[C@@H](CCCN=C(N)N)C(=O)N[C@@H](CCCN=C(N)N)C(=O)N1CCC[C@H]1C(=O)N1CCC[C@H]1C(=O)N[C@@H](CCC(N)=O)C(N)=O`, the figures for the concentration for half-maximal inhibition (IC50) in the data set with HEp-2 [1] (setting [4]) and in the data set with HEp-2 [2] (hep-2) were 30 µM and “Active”, respectively. In addition, the result with HEp-2 [3] was Active.

Usually IC50 stands for the concentration that inhibits the measured activity by half.
